Converted amounts (≈) assume the structure as drawn.
Experiments:
Cannabinoid receptor 1 [1] = target: T1, Cannabinoid receptor 1 (Homo sapiens, UniProt P21554); assay: Displacement of [3H]CP55940 from human CB1 receptor expressed in HEK293 cells; assay type: cell-based
Cannabinoid receptor 2 = Cannabinoid receptor 2 (Homo sapiens, UniProt P34972); assay: Binding affinity to human CB2 receptor
Cannabinoid receptor 1 [2] = target: T1, Cannabinoid receptor 1; assay: Agonist activity at human CB1 receptor expressed in HEK293 cells assessed as [35S]GTPgamma binding; assay type: functional, cell-based
Cannabinoid receptor 1 [3] = target: T1, Cannabinoid receptor 1; assay: Agonist activity at human CB1 receptor expressed in HEK293 cells assessed as [35S]GTPgamma binding relative to WIN55212-2; assay type: functional, cell-based
Summary of the method: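 GTPγ35S binding on membranes from HEK293 EBNA cells stably transfected with cloned human CB1; Emax relative to WIN55,212-2 as reference agonist; means of at least three measurements.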

[4] = Intrinsic clearance in human liver microsomes at 1 uM in presence of NADPH; assay type: ADME, Microsome; details: read-out: CLH
[5] = Thermodynamic solubility of the compound at pH 7.4; details: buffer
[6] = Apparent permeability from apical to basal side of human Caco2 cells at 10 uM; details: Caco-2
[7] = Terminal half life in Sprague-Dawley rat at 2 umol/kg, iv; assay type: ADME, organism-based; details: in vivo, read-out: beta t1/2 (converted)
[8] = Volume of distribution at steady state in Sprague-Dawley rat at 2 umol/kg, iv; assay type: ADME, organism-based; details: in vivo, read-out: Vdss
[9] = Clearance in Sprague-Dawley rat at 2 umol/kg, iv; assay type: ADME, organism-based; details: in vivo
[10] = Tmax in Sprague-Dawley rat at 9 umol/kg, po; assay type: ADME, organism-based; details: in vivo
[11] = Cmax in Sprague-Dawley rat at 9 umol/kg, po; assay type: ADME, organism-based; design: dose 9 umol/kg, route oral; details: in vivo
[12] = Oral bioavailability in Sprague-Dawley rat at 9 umol/kg; assay type: ADME, organism-based; details: in vivo
[13] = Plasma protein binding in Sprague-Dawley rat; assay type: ADME, cell-free; details: read-out: PPB (converted)
Cytochrome P450 1A2 = target: T2, Cytochrome P450 1A2 (Homo sapiens, UniProt P05177); assay: Inhibition of CYP1A2 in human liver microsomes; assay type: ADME, Microsome
T2 sequence (P05177 whole entry): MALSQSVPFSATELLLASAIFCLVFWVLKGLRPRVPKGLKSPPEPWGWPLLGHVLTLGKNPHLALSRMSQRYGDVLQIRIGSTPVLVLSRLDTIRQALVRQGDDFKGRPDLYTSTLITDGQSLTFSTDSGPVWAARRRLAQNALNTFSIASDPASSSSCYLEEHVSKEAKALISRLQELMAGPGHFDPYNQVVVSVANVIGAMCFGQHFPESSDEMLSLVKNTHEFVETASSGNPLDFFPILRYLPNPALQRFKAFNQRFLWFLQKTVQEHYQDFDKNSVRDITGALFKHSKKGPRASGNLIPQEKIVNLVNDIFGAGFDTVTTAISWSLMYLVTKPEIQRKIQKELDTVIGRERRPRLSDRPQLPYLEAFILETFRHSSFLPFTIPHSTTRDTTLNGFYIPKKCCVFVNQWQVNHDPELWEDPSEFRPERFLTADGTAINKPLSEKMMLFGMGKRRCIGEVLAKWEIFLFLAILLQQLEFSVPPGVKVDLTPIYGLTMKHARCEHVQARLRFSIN

Cytochrome P450 2C9 = Cytochrome P450 2C9 (Homo sapiens, UniProt P11712); assay: Inhibition of CYP2C9 in human liver microsomes; assay type: ADME, Microsome
Cytochrome P450 2C19 = Cytochrome P450 2C19 (Homo sapiens, UniProt P33261); assay: Inhibition of CYP2C19 in human liver microsomes; assay type: ADME, Microsome
Summary of the method: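 IC50 determined in human liver microsomes as part of a five-isoform panel (CYP1A2, CYP2C9, CYP2C19, CYP2D6, CYP3A4) to assess drug-interaction potential.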

Cytochrome P450 2D6 = Cytochrome P450 2D6 (Homo sapiens, UniProt P10635); assay: Inhibition of CYP2D6 in human liver microsomes; assay type: ADME, Microsome
Cytochrome P450 3A4 = Cytochrome P450 3A4 (Homo sapiens, UniProt P08684); assay: Inhibition of CYP3A4 in human liver microsomes; assay type: ADME, Microsome
Rattus norvegicus = assay: Analgesic activity in sc dosed rat assessed as reversal of carrageenan-induced heat hyperalgesia; assay type: functional, organism-based
Summary of the method: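 Rat carrageenan inflammatory pain model; reversal of heat hyperalgesia after subcutaneous dosing at 10, 30 and 100 µmol/kg.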

Plasma [14] = assay: Plasma concentration in rat carrageenan inflammatory pain model at 10 umol/kg, sc; assay type: ADME, cell-free
Summary of the method: (§1)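 Rats in carrageenan inflammatory pain model dosed sc at 10, 30 or 100 µmol/kg; total plasma and brain levels by protein precipitation with ACN (brain homogenised first), centrifugation 9000g, 30 min, 4 °C, then reversed-phase LC-electrospray MS/MS against a serial-dilution calibration curve.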

Plasma [15] = assay: Plasma concentration in rat carrageenan inflammatory pain model at 30 umol/kg, sc; assay type: ADME, cell-free; summary of the method: as §1
Plasma [16] = assay: Plasma concentration in rat carrageenan inflammatory pain model at 100 umol/kg, sc; assay type: ADME, cell-free; summary of the method: as §1
Brain = assay: Drug uptake in carrageenan inflammatory pain model of rat brain at 10 to 100 umol/kg, sc; assay type: ADME, organism-based; details: in vivo; summary of the method: as §1
[17] = Intrinsic clearance in rat liver microsomes; assay type: ADME, Microsome; details: read-out: CLH
Summary of the method: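 Rat liver microsomes; intrinsic clearance expressed per mg microsomal protein.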

[18] = Ratio of drug level in brain to plasma in rat by microdialysis assay

T1 sequence (P21554 whole entry): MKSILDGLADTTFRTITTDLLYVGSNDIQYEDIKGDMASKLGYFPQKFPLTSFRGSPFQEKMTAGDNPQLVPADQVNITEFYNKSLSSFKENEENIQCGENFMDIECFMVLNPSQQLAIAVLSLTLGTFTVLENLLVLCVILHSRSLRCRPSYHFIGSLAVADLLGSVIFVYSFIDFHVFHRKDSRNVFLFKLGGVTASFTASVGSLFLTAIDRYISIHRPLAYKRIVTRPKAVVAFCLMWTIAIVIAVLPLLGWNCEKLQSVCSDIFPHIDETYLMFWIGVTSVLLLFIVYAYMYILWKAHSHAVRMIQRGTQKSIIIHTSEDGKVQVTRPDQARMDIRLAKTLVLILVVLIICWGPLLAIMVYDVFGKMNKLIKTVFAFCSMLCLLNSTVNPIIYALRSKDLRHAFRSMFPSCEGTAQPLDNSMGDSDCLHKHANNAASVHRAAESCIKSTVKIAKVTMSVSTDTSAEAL
Chain of Cytochrome P450 3A4 (P08684 whole entry): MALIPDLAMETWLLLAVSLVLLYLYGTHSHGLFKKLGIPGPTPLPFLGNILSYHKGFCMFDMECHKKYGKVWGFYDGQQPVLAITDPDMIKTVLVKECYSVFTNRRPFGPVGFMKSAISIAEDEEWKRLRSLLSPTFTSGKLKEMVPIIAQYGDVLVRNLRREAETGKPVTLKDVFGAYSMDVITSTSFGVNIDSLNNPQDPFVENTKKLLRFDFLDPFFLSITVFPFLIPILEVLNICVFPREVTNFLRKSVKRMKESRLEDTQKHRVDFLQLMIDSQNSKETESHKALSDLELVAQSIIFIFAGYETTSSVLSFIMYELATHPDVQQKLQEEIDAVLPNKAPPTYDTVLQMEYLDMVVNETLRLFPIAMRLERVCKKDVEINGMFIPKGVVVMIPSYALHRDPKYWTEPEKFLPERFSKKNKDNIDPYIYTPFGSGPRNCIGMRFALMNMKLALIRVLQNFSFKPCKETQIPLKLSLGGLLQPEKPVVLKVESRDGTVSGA
Chain of Cytochrome P450 2C9 (P11712 whole entry): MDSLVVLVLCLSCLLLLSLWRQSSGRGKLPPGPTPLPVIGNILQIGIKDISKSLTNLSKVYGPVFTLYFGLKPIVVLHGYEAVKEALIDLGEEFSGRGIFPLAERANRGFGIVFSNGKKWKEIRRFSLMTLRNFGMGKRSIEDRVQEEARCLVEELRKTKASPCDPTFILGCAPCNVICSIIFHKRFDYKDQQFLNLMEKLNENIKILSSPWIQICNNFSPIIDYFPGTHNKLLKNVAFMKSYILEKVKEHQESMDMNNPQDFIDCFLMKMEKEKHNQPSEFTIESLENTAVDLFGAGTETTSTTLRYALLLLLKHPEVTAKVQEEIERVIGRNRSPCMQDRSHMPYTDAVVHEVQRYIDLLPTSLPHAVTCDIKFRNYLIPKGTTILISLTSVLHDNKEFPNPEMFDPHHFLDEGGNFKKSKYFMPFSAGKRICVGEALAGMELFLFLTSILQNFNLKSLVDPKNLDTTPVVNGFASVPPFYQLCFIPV
Chain of Cytochrome P450 2C19 (P33261 whole entry, canonical isoform): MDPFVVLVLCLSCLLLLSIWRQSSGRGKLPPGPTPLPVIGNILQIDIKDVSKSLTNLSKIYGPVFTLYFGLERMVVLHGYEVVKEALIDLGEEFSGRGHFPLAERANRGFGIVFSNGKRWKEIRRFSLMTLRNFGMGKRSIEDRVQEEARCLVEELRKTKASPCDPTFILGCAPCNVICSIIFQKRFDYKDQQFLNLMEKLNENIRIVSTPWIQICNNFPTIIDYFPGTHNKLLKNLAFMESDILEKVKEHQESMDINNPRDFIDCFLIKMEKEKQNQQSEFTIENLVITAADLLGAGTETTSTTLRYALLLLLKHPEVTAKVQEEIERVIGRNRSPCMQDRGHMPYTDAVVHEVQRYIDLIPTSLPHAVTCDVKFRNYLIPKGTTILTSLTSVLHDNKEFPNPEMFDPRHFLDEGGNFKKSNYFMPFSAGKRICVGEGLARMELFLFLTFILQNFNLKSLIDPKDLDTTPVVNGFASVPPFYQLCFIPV
Chain of Cytochrome P450 2D6 (P10635 whole entry): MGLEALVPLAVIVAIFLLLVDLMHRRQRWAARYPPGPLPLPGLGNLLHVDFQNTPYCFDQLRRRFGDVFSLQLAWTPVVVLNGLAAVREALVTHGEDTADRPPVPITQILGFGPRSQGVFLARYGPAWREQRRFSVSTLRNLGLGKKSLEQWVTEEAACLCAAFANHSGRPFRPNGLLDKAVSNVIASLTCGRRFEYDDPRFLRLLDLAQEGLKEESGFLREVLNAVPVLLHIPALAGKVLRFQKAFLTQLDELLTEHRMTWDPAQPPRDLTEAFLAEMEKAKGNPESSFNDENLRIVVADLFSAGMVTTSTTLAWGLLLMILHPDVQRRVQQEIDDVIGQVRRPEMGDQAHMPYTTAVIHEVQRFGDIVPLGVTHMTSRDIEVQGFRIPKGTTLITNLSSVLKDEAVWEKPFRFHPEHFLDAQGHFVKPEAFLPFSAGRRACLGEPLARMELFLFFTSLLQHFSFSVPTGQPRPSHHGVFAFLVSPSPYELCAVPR
Chain of Cannabinoid receptor 2 (P34972 whole entry): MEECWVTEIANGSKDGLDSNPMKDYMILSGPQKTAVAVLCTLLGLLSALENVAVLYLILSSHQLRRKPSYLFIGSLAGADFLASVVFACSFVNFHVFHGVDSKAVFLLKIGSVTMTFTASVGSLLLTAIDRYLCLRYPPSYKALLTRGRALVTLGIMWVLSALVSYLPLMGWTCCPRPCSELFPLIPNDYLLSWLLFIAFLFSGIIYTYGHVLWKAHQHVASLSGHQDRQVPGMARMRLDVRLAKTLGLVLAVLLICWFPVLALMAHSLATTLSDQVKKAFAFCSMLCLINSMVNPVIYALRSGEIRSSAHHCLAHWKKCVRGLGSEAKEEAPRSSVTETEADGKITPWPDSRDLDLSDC

SMILES: CNC(=O)CCCN(C)C(=O)c1ccc2c(c1)c1c(n2C)CC[C@@H](C2CCOCC2)C1
- Ki (Cannabinoid receptor 1 [1]): 29.3 nM
- Ki (Cannabinoid receptor 2): 15.5 nM
- EC50 (Cannabinoid receptor 1 [2]): 51.4 nM
- Emax (Cannabinoid receptor 1 [3]): 116%
- microsomal CLint at 1 µM [4]: 26 µL/min/mg
- solubility thermodynamic [5]: 1120 µM (≈ 478 µg/mL)
- Papp A→B at 10 µM [6]: 12 ×10⁻⁶ cm/s
- half-life [7]: 2.4 h
- Vd [8]: 0.3 L/kg
- clearance [9]: 2.8 mL/min/kg
- Tmax [10]: 2.2 h
- Cmax [11]: 6.3 µM
- bioavailability [12]: 100%
- fraction unbound [13]: 0.021
- INH (Cytochrome P450 1A2): > 20 µM
- IC50 (Cytochrome P450 2C9): 7000 nM
- INH (Cytochrome P450 2C19): > 20 µM
- INH (Cytochrome P450 2D6): > 20 µM
- INH (Cytochrome P450 3A4): > 20 µM
- Activity (Rattus norvegicus): Dose-dependent effect
- concentration (Plasma [14]): 6.9 µM
- concentration (Plasma [15]): 9.1 µM
- concentration (Plasma [16]): 50.7 µM
- Drug uptake (Brain): Not Active
- microsomal CLint [17]: 61 µL/min/mg
- Kp [18]: 0.02
